Bioassay records: PubChem, Sanford-Burnham Center for Chemical Genomics
PMI act hi M6P – increases human PMI activity with near-saturating mannose 6-phosphate; actives 0.34% (n = 190,000); activation factor at 20 µM; P34949; coupled PMI enzyme assay, resazurin fluorescence, 20 min; stronger effect = higher value; 1 = untreated enzyme, 0 = substrate-free blank;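 active means activation factor of 2 or more at 20 µM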
Target sequence (P34949 whole entry, looked up): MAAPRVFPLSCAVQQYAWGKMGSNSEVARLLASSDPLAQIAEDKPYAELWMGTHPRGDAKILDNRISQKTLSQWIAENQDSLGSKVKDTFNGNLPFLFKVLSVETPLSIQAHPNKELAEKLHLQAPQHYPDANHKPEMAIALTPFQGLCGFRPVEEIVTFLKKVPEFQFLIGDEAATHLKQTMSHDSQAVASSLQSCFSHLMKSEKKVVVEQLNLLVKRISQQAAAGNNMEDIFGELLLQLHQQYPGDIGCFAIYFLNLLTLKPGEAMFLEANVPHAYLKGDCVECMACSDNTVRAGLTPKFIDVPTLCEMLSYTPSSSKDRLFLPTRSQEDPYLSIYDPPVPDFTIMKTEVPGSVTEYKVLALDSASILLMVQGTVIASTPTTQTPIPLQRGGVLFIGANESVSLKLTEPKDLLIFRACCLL
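Material: human phosphomannose isomerase with PGI, G6PDH, diaphorase coupling enzymes. Quantity: 15 ng/mL PMI. Medium: HEPES pH 7.4 buffer with MgCl2 and Tween-20. Reagent: Near-saturating mannose-6-phosphate, 1.0 mM. Compound: 20 µM single dose. Times: enzyme reaction with compound 20 min at room temperature. Detection: resorufin fluorescence at Ex 544/Em 590 nm.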
Diaph act CS – diaphorase activation or chemical reduction counter-screen; actives 0.005% (n = 190,000); AID 1229; Diaphorase/resazurin coupled assay, resorufin fluorescence, 16 min; stronger effect = higher value; 1 = vehicle wells, 0 = NADH-free wells; activation factor at 20 µM;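 active means diaphorase activity raised at least twofold by the compound at 20 µM; inactive means activation factor below 2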
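Assay system: Purified diaphorase enzyme from Clostridium kluyveri | Amount: Enzyme 0.07 U/mL final | Dosing: Compound 20 µM once, DMSO 1% | Timing: 16 min reaction at room temperature | Detection: Fluorescence, excitation 544 nm and emission 590 nm | Evaluation: Higher resorufin formation from activation or reduction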
PMI act – increases human mannose-6-phosphate isomerase activity; P34949; activation factor at 20 µM; purified human PMI, coupled resazurin fluorescence, 20 min; stronger effect = higher value; 1 = vehicle control, 0 substrate-free wells; actives 0.005% (n = 190,000);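 active means activation factor of 2 or more at 20 µM, relative to plate controls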
Diaphorase inh – diaphorase inhibition or chemical oxidation counter-screen; inhibition, % at 20 µM; actives 0.69% (n = 190,000); diaphorase resazurin-to-resorufin fluorescence, NADH, 16 min; bacterial (C. kluyveri) enzyme, not human;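 active means primary screen inhibition at 20 µM above a set limit, cut at about 50% in these data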;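 further: plate controls were DMSO with full reaction for no effect and wells lacking NADH for full effect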
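controls = No-NADH positive control and DMSO neutral control | system = Clostridium kluyveri diaphorase enzyme | timing = reaction incubation of 16 min at room temperature | signal = resorufin fluorescence 544/590 nm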
G6PDH CS – L. mesenteroides G6PDH inhibition counter-screen; Purified L. mesenteroides G6PDH, diaphorase/resazurin coupled fluorescence, 45 min; actives 0.12% (n = 200,000); inhibition, % at 5 µM; AID 1020; in the data active means inhibition above about 50%
* marks the source's active call; other numbers are inactive results; · = not tested or not shown. Shown are actives, neighbours in structure and some others; about 1.1% of the full set was active somewhere.

SMILES	PMI act hi M6P	Diaph act CS	PMI act	Diaphorase inh	G6PDH CS
O=C(O)c1ccc(N/N=C/c2ccc(-c3ccccc3)cc2)cc1	2.4*	0.7	1.6	33.0	-5.4
O=C(O)c1cccc(NC(=S)N/N=C/c2ccccc2OCc2ccc(Br)cc2)c1	1.1	0.5	1	50.8*	-1.5
COC(=O)c1ccc(COc2ccccc2/C=N/Nc2cccc(C(=O)O)c2)cc1	0.9	0.7	1.3	29.5	9.3
CCCC[n+]1ccn(-c2nc3ccccc3nc2[N-]S(=O)(=O)c2ccccc2)c1	1	0.9	1	11.0	-8.3
CCn1ccc2cc(OC)ccc2c1=S	2*	0.9	1.4	13.8	-0.8
COc1ccc(CCNC(=O)CC2Nc3ccccc3NC2=O)cc1OC (stereo unspecified)	0.6	0.5	0.8	51.6*	10.2
CC(C)(C)c1ccc(Cn2nc(CC(=O)O)c3ccccc3c2=O)cc1	1	1.2	1.2	-19.5	14.0
COc1ccc(Nc2nc3[nH]c(=O)cc(O)c3s2)cc1	0.4	0.3	0.5	69.2*	20.2
CCOc1cc(C=O)ccc1OCCCN1C(=O)NC(C)(C)C1=O	1	0.9	1.1	5.8	7.6
Cc1csc(NC(=O)c2cncc(Br)c2)n1	1	1	1	3.9	3.0
CC[n+]1c(/C=C(/C)SC)sc2ccccc21	1.4	0.8	1.1	18.4	-1.8
S=c1[nH]nc(-c2cccnc2)n1/N=C/C=C/c1ccccc1	0.9	0.5	0.8	51.9*	5.4
Cc1ccc2[nH]c(=O)c(C(c3nnnn3CC3CCCO3)N3CCOCC3)cc2c1 (stereo unspecified)	1	0.9	1	14.0	4.3
CCOC(=O)C1CCN(Cc2c(O)c3ccccc3oc2=O)CC1	0.8	1	0.9	2.1	6.8
Oc1ccc2ccccc2c1C=NC1CCCCC1	0.3	0.5	0.2	51.9*	29.9
CC(C)NC[C@@H](O)c1ccc(O)c(O)c1	0.4	0.4	0.3	62.1*	62.8*
Cc1cc(NC(=O)CCC(=O)N(c2ccc(F)cc2)C(C(=O)NC2CCCC2)c2ccc(C)o2)no1 (stereo unspecified)	1	1.1	1	-14.0	12.8
Cc1cc(C)c2nc(SC3CCOC3=O)cc(C)c2c1 (stereo unspecified)	2.5*	0.9	1.5	6.4	5.3
CCOc1cc(/C=C2\N=C(SCC)SC2=O)cc([N+](=O)[O-])c1OC(C)=O	0.5	0.1	0.6	90.1*	7.8
O=C1c2ccccc2C(O)(Cc2ccccc2)N1c1ccc2c(c1)OCO2 (stereo unspecified)	0.8	0.9	0.9	11.5	-15.0
Cc1ccc(/C=N/Nc2ccc(C(=O)O)cc2)o1	1.1	0.9	1.1	7.8	6.7
CCC(C)(C)n1nnnc1C(c1cc2cc(OC)ccc2[nH]c1=O)N1CCc2ccccc21 (stereo unspecified)	1.5	0.5	1.1	45.9	-1.3
CCC(Sc1nc2n[nH]c(C)c2c(=N)n1-c1cccc(Cl)c1)C(=O)NCCOC (stereo unspecified)	0.9	0.8	0.9	17.5	6.2
CCCCN(CC)C(=O)CSc1nc2n[nH]c(C)c2c(=N)n1-c1cccc(C)c1	0.9	0.3	0.8	66.5*	10.6
Clc1cncc(Cl)c1NNc1c2ccccc2nc2ccccc12	2.2*	0.8	1.6	15.6	-47.2
SMILES	PMI act hi M6P	Diaph act CS	PMI act	Diaphorase inh	G6PDH CS
C/C(=N\NC(=O)c1cccc(N/N=C(\C)c2ccccc2)c1)c1ccccc1	2.7*	1	1.8	4.8	-16.9
Cc1cc(O)c(C=O)c2c1C(=O)Oc1c(CO)c(O)c3c(c1O2)C(O)OC3=O (stereo unspecified)	0.6	0.3	0.7	75.0*	20.7
Cc1ccc(C2=NN(CCC(=O)NCc3ccc4c(c3)OCO4)C(=O)CC2)cc1	1	0.9	0.9	10.0	-13.6
COc1cccc(C(=O)NCCSc2ccc(F)cc2)c1	1.1	0.4	1.1	56.3*	-1.3
COc1cc(CNc2ccc3c(c2)CCC3)cc(OC)c1O	0.7	0.4	0.6	56.0*	-42.4
O=c1c2c3c(sc2n2cnnc2n1Cc1ccccc1)CN(Cc1ccccc1)CC3	2*	0.9	1.5	7.0	-30.3
CN1c2ccsc2/C(=N/Nc2ccc(F)cc2)CS1(=O)=O	1.5	0.7	1.3	25.6	7.9
COC(=O)c1sc2nc3c(c(-c4cccs4)c2c1N)CCCC3	1	0.9	1	10.3	-4.8
CNC(=O)CNC(=O)Nc1ccc(Cl)c(Cl)c1	1	0.3	1	67.3*	7.3
COc1cc2c(cc1NC(=O)C(C)Sc1ccc(NC(C)=O)cc1)oc1ccccc12 (stereo unspecified)	0.9	0.2	0.7	82.3*	-22.0
O=C(OCc1ccccc1)C1=NNC2C(=O)N(Cc3ccccc3)C(=O)C12 (stereo unspecified)	1	1.1	1.1	-10.4	19.1
CCOC(=O)NC1(NC(C)C)Oc2ccccc2O1	0.9	0.9	0.9	5.0	13.6
CC(=O)Sc1nc(-c2ccccc2)[nH]c1S(=O)(=O)c1ccc(C)cc1	2.2*	0.6	1.4	36.5	14.6
COc1cc(C(=O)O/N=C2/C=CC(=O)C(C)=C2C)cc(OC)c1OC	0.3	0.7	0.6	33.4	4.0
CCCCn1c(Cc2ccccc2)nnc1SCC(=O)Nc1cc(C)on1	0.4	0.4	0.5	59.1*	-0.8
CSc1nc(-c2ccc(C)cc2)[nH]c1S(=O)(=O)c1ccccc1	1.1	0.8	1.1	18.8	2.4
CC(/C=N/n1c(-c2ccccc2)n[nH]c1=S)=C\c1ccco1	0.9	0.6	0.9	40.7	-27.8
CC(NC(=O)CCCn1cc([N+](=O)[O-])cn1)c1ccccc1 (stereo unspecified)	1	0.9	1	6.6	7.4
Cc1cc(O)ccc1Nc1nc2ccccc2nc1Nc1ccc(O)cc1C	0.7	0.4	1.1	58.9*	15.2
N#Cc1c(-c2cccs2)nc(SCC(=O)c2cccs2)[nH]c1=O	1	0.3	0.9	65.2*	-3.2
CCn1c(=S)ccc2ccc(OC)cc21	2*	0.8	1.6	18.1	-11.0
COc1ccc(C)cc1NC(=O)N1CCCc2ccccc21	0.9	1	1	3.4	7.6
